# Source: PubChem (Sanford-Burnham Center for Chemical Genomics)
# Apaf1 activ = activates human Apaf-1 apoptosome. O14727. Apaf-1 apoptosome caspase-3 activation, DEVD-Rh110 fluorescence; active compounds read low. activity change, negative = activation, % at 20 µM. 330,000 compounds, 0.31% hits. AID 489031;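 active = activity change at or below -40% at 20 µM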
#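 Material: reconstituted apoptosome of Apaf-1, cytochrome c, caspase-9, procaspase-3; times: 30 min preincubation, 50 min reaction, room temperature; measured by: fluorescence, 540 nm emission, 480 nm excitation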
# Rh110 interf act = interferes with Rh110 fluorescence, flagging false Apaf-1 activators; shares compounds with Apaf1 activ; Rh110 fluorescence interference, quenched caspase reaction, Ex480/Em540; fluorescence interference (activity change), % at 20 µM, hits read low; 980 tested, under 10 active; AID 504616;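 active = mean activity change at or below -40% when tested at 20 µM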
# Apaf-1 act conf = Apaf-1 (human) activation, single-dose confirmed | reconstituted apoptosome caspase-3 activity, DEVD-Rh110 fluorescence; active compounds read low | 980 compounds, 5% hits | activity change, negative = activation, % at 20 µM | shares compounds with Apaf1 activ;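 active = mean activity change at or below -40%, meaning activation of 40% or more, at 20 µM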
# Fluor interf act = Apaf-1 activator counter-screen fluorescence artifact. EC50, µM. shares compounds with Apaf1 activ. fluorescence interference counterscreen, Apaf-1 activator assay. 55 tested, under 10 active; call rule not given here
# * = called active by the depositor; nt = no result shown. The list is a sample of the results.
SMILES,Apaf1 activ,Rh110 interf act,Apaf-1 act conf,others
Cc1cccc(NC(=O)c2cc(NC(=O)C3CCCCC3C(=O)O)ccc2N2CCOCC2)c1 (centres undefined),-127*,3,12,
COCCN(Cc1ccccc1)C(=O)C1CCN(S(=O)(=O)c2ccc3c(c2)OCCO3)CC1,49,nt,nt,
CN(C)CCCN(C(=O)c1ccc(S(=O)(=O)N2CCCC2)cc1)c1nc2ccc(Br)cc2s1,53,nt,nt,
Cc1[nH]n(-c2ccccc2)c(=O)c1C(C[N+](=O)[O-])c1ccc(Br)cc1 (centres undefined),87,nt,nt,
Cc1[nH][nH]c(=O)c1C(c1ccc(-c2ccc(Cl)c(Cl)c2)o1)c1c(C)[nH][nH]c1=O,79,nt,nt,
O=C1CC(=Nc2ccccc2)NN1c1ccccc1,66,nt,nt,
O=C1C2(CCCC13COC(c1ccc(O)cc1)OC3)COC(c1ccc(O)cc1)OC2 (centres undefined),-127*,4,-60*,Fluor interf act=>100
CC1(C)S/C(=N/N=C/c2ccco2)NC1=O,-61*,14,17,
O=C(O)CCN1C(=O)/C(=C\c2ccc(OCc3ccccc3)c(OCc3ccccc3)c2)SC1=S,-56*,10,-79*,Fluor interf act=>100
CC(=O)Nc1ccc(NC(=O)CC2Nc3cccc4cccc(c34)NC2=O)cc1 (centres undefined),96,nt,nt,
Cc1[nH]c2ccccc2c1C(C#N)(C#N)C1C(=O)c2ccccc2C1=O,73,nt,nt,
Nc1ccc(N2CCOCC2)c2nonc12,84,nt,nt,
COC(=O)CCC(=O)OC1(C)C(=O)C=C2C=C(C3CC3)N(Cc3ccccc3)C=C2C1=O (centres undefined),42,nt,nt,
N#Cc1c(N2CCCC(O)C2)nc(N)c2c(N)nc3c(c12)CC(=O)N3C12CC3CC(CC(C3)C1)C2 (centres undefined),98,nt,nt,
CC(=O)c1ccc(NC(=S)Nc2cccc3cnccc23)cc1,96,nt,nt,
CCCCN(C(=O)c1cccc(S(=O)(=O)N2CCOCC2)c1)c1c(N)n(CCC)c(=O)[nH]c1=O,-84*,0,5,
COc1ccc(C2=NO[C@@H]3[C@@H]4C[C@@H]([C@H]5C(=O)N(C)C(=O)[C@@H]45)[C@H]23)c(OC)c1,-63*,8,14,
OCCN1CCN(CCCN2c3ccccc3Sc3ccc(Cl)cc32)CC1,46,nt,nt,
CSc1nncc(/C(C)=N\Nc2ccccc2)n1,70,nt,nt,
FC(F)(F)c1cc(CCN2CCNC[C@@H]2c2ccccc2)cc(C(F)(F)F)c1,61,nt,nt,
Cc1nc(SCc2ccccc2)c2oc3ccccc3c2n1,-159*,16,13,
CC1=NN(c2ccc(C)cc2C)C(=O)C1C(c1cccc(O)c1)C1C(=O)N(c2ccc(C)cc2C)N=C1C (centres undefined),85,nt,nt,
CC(C)[C@H](CO)Nc1nc(Nc2ccc(Cl)c(C(=O)O)c2)c2ncn(C(C)C)c2n1,44,nt,nt,
FC(F)(F)c1cc(CCN2CCNC[C@@H]2CC2CCCCC2)cc(C(F)(F)F)c1,79,nt,nt,
CC12CCC(=O)N1C(C(=O)Nc1ccccc1N1CCCCC1)CS2 (centres undefined),48,nt,nt,
SMILES,Apaf1 activ,Rh110 interf act,Apaf-1 act conf,others
O=C1Cc2ccccc2C(=O)N1CCc1ccccc1,79,nt,nt,
CCCCCCCCCCC[N+](C)(C)CC/C=C1/c2ccccc2Sc2ccc(Cl)cc21,75,nt,nt,
CCN1CCN(Cc2ccc(NC(=O)c3cc(NC(=O)C4=NN(c5ccccc5)C(=O)C4)cc(OC)c3)cc2C(F)(F)F)CC1,51,nt,nt,
CSCCC(NC(=O)c1ccco1)C(=O)N1CCCC(C(F)(F)F)C1 (centres undefined),-394*,-7,27,
Cc1cc(C)nc(-n2nc(C)cc2NC(=O)CN2CCc3ccccc3C2)n1,54,nt,nt,
Cc1ccc(-n2ccnc2SCC(=O)O)c(C)c1,-478*,-3,13,
CCN(CC)c1ccc(C=Nc2ccc(N(C)C)cc2)c(O)c1,44,nt,nt,
O=C1C=C(c2ccc(OC(F)(F)F)cc2)C[C@@H](c2ccc(F)cc2)C1,54,nt,nt,
CC1=NN(c2ccc(Br)cc2)C(=O)/C1=C/c1ccc(-c2ccccc2C(=O)O)o1,78,nt,nt,
O=C(NCc1ccc2c(c1)OCO2)c1cc(-c2ccccc2)c(N2CCOCC2)s1,-287*,8,22,
Cc1ccc(N(CC(N)=O)C2SC(=O)N(C)C2=O)cc1 (centres undefined),-488*,8,12,
C#CCOCCOCCOCCNc1nc(N2CCN(C(=O)[C@H](CCCCN)n3cc([C@@H](N)[C@H](C)CC)nn3)CC2)nc(N2CCN(C(=O)[C@H](CCCCN)n3cc([C@@H](N)CC(N)=O)nn3)CC2)n1,44,nt,nt,
O=C(Nc1ccccc1OC(F)F)c1oc2ccccc2c1COc1ccccc1,-180*,4,12,
COc1cc2c(cc1OC)CN(Cc1cc(=O)n3c(-c4ccccc4)csc3n1)CC2,42,nt,nt,
COc1ccc(-c2nn(-c3ccccc3)cc2/C=C(/C#N)C(N)=O)cc1[N+](=O)[O-],-57*,12,-23,
COc1ccc(NC(=S)Nc2ccc3nsnc3c2)cc1,97,nt,nt,
COc1ccccc1C(CNC(=O)c1cccc(S(=O)(=O)Nc2ccc(C)cc2)c1)N(C)C (centres undefined),46,nt,nt,
COc1ccc([N+](=O)[O-])cc1NC(=O)CCS(=O)(=O)c1ccc(Br)cc1,-111*,-5,-101*,Fluor interf act=>100
Cc1ccnc2c1ccc1c(C)ccnc12,44,nt,nt,
CC(C)N1CCc2c(sc(NC(=O)c3cc(-c4cccs4)nc4ccccc34)c2C(N)=O)C1,61,nt,nt,
CCOc1ccc2oc(C(=O)N(C)CC(=O)Nc3ccc(OCC)c(OCC)c3)c(C)c2c1,-55*,4,14,
C=CCN(CC=C)Cc1c(O)ccc2c1oc(=O)c1ccccc12,47,nt,nt,
CC(=O)N1CCc2cc(Br)cc(S(=O)(=O)NCCCN3CCCC(C)C3)c21 (centres undefined),-41*,-5,12,
Cc1cc(C)c2c(=O)c(/C=C3\NC(=S)NC3=O)coc2c1,-99*,10,-63*,Fluor interf act=>100
CCCN(CC(=O)Nc1ccccc1C)C(=O)COc1ccc2c(c1)CCC2,60,nt,nt,
SMILES,Apaf1 activ,Rh110 interf act,Apaf-1 act conf,others
COc1cc(OC)c(OC)cc1/C=N/N(C)c1ccccc1,-78*,55,18,
CCN(CC)CCN(C(=O)c1ccc(C(=O)c2ccccc2)cc1)c1nc2ccc(OC)cc2s1,44,nt,nt,
COc1ccc(CCN2C(=O)c3[nH]nc(-c4ccccc4O)c3C2c2cccc(Cl)c2)cc1 (centres undefined),41,nt,nt,
COc1ccc2c(c1)Cc1sc(NC(=O)c3ccccc3)nc1-2,83,nt,nt,
O=[N+]([O-])c1ccc(C=Nc2cccc3ccccc23)s1,68,nt,nt,
[O-]/C(=C(\C(=S)Nc1cccc2ccccc12)[n+]1ccccc1)c1ccc(Cl)s1,47,nt,nt,
CCOCCCNC(=O)COc1ccc(OC)cc1,-293*,12,12,
COc1ccc2noc3c2c1C(=O)c1ccccc1-3,78,nt,nt,
CN(C)CCN(C(=O)c1cccc2ccccc12)c1nc2cc3c(cc2s1)OCO3,52,nt,nt,
O=C1C(Cl)=C(NCc2cccnc2)C(=O)c2ccccc21,85,nt,nt,
N=C1CCC(=N)c2c1c(O)c1ccccc1c2O,77,nt,nt,
COc1ccc(C(CNC(=O)C2CC(=O)N(Cc3ccccc3)C2)N2CCCC2)cc1 (centres undefined),61,nt,nt,
